These results are taken from PMC6253716 (Chemical Science, 2018).

Like-named read-outs stand apart in the source and are kept apart here.

One test concerns pRSK in A375 cells. Description: Quantification of pRSK by MSD, A375. The test is classed as cell-based. To be noted: Homo sapiens, read-out: Pharmacodynamic IC50 (pRSK). The method in brief: (§1)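 Lysis was 20 min at RT. Lysate was captured 3 h at RT on anti-pRSK-coated MSD plates, detected with sulfo-tag anti-RSK antibody for 1 h, and read electrochemiluminescently. IC50 came from a sigmoidal dose–response fit.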

The subject of test [1] is HCT116 KRAS mutant colorectal cells. Kind of test: Cell proliferation assay. The test is classed as cell-based. To be noted: Homo sapiens, HCT-116, 96 h, read-out: Anti-proliferative IC50 HCT116. The method in brief: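 Cells were kept in DMEM + 10% FBS at 37 °C, 5% CO2. 5 × 10^3 cells were seeded one day before treatment. Compound was given in 0.1% (v/v) DMSO for 96 h, then viability was read with Alamar Blue. IC50 came from a sigmoidal dose–response fit.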

Test [2] deals with ERK1/2. Description: In-lysate ERK1/2 pull down in competition with SCH-TCO. The test is classed as binding. To be noted: cell lysates.
For test [3], the system named is ERK1/2. Description: In-lysate ERK1/2 pull down in competition with TCO-GDC-2. To be noted: HCT116 lysates; for Target engagement EC50 with TCO-GDC-2 probe (in words): apparently exaggerated. The test is classed as binding.
Another test concerns pRSK in HCT116 cells. Kind of test: Quantification of pRSK by MSD, HCT116. To be noted: for IC50: Homo sapiens, read-out: Pharmacodynamic IC50 (pRSK). The test is classed as cell-based. Put shortly: as §1
Test [4] deals with T1, ERK2 (Homo sapiens, UniProt P28482). Description: In-cell ERK1/2 pull down in competition with SCH-TCO, ERK2. The test is classed as cell-based.
The target of test [5] is T2, ERK1 (Homo sapiens, UniProt P27361). Description: ITDR-CETSA in HCT116 cells, ERK1. The test is classed as cell-based.
Test [6] has as its system ERK1/2. Kind of test: CETSA melting curves. The test is classed as cell-based. To be noted: HCT116 cells and lysates; 10 μM inhibitor. The method in brief: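 HCT116 cells in McCoy's 5A at 3 × 10^6 cells per mL got DMSO or 10 μM inhibitor for 1 h at 37 °C. Lysate arm: TG lysis buffer lysate with 10 μM inhibitor for 15 min at RT. Samples were heated 3 min at 12 temperatures (37–70 °C) and lysed by 3 freeze–thaw cycles. Soluble fraction (20 000g, 20 min) was immunoblotted for total ERK1/2 and quantified by densitometry into melting curves.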

Test [7] deals with T1, ERK2. Description: ITDR-CETSA in HCT116 cells, ERK2. The test is classed as cell-based.
Test [8] deals with T1, ERK2. Description: ERK2 bioassay. The test is classed as biochemical.
The target in test [9] is T2, ERK1. Kind of test: In-cell ERK1/2 pull down in competition with SCH-TCO, ERK1. The test is classed as cell-based.
Test [10] has as its system ERK1/2. To be noted: published data for the untagged compound; cited from earlier work.

T2 sequence (P27361 whole entry): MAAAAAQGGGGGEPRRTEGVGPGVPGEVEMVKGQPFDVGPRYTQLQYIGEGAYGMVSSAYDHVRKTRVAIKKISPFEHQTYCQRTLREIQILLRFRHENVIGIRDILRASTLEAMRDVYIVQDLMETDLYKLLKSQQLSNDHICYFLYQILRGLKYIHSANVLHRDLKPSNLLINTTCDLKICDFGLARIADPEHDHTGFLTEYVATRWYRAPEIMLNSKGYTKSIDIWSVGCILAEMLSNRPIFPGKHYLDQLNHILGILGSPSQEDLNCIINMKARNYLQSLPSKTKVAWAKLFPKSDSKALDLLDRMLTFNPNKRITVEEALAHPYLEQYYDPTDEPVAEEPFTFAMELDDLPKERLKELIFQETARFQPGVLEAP
T1 sequence (P28482 whole entry): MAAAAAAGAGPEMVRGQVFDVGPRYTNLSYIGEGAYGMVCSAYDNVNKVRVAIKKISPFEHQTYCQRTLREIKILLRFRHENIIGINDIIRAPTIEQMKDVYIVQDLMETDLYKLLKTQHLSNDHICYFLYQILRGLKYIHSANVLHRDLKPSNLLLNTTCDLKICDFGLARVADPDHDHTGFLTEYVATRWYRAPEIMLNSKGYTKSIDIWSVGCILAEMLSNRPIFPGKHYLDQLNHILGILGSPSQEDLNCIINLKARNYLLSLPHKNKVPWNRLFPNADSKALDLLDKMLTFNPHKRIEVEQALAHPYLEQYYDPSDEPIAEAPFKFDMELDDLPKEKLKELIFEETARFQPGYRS

Regarding `Cn1nccc1Nc1nccc(-c2ccn([C@H](CO)c3ccc(Cl)c(F)c3)c(=O)c2)n1` [GDC-0994], the IC50 in the test on pRSK in A375 cells (A-375, 2 h) was determined as 170 nM; with pRSK in A375 cells (A-375, 7 h) it was 130 nM; in test [1], 1000 nM; in the test on pRSK in HCT116 cells (HCT-116, 2 h) it was 140 nM; in the test with pRSK in HCT116 cells (HCT-116, 7 h), 110 nM. Also, the “Difference between EC50 in A375 and HCT116 lysates” value in the test on ERK1/2 [2] is reported as 2-3 fold. Moreover, the “Difference between EC50 in competition with TCO-GDC-2 as compared with SCH-TCO” value in the test on ERK1/2 [3] was approximately 2 fold. Moreover, the “Target engagement EC50 with TCO-GDC-2 probe (in words)” value with ERK1/2 [3] is “low nanomolar range”.
For `Cn1nccc1Nc1nccc(-c2cc3c(s2)C(C)(C)N(CCN2CCOCC2)C3=O)n1` [LY3214996], the IC50 is 2100 nM in the test with pRSK in A375 cells (A-375, 4 h) and 480 nM in [1]. In addition, the EC50 on ERK2 [4] came to 770 nM; at ERK1 [5] it was 300 nM; at ERK2 [7] it was 330 nM; at ERK1 [9], 670 nM. Also, the “Effect on CETSA melting curves of ERK1/2 relative to DMSO control” value in the test on ERK1/2 [6] was “temperature shift in the melting curves”. Moreover, the “Difference between EC50 in competition with TCO-GDC-2 as compared with SCH-TCO” value in the test on ERK1/2 [3] is approximately 2 fold. For the same compound, the “Target engagement EC50 with TCO-GDC-2 probe (in words)” value with ERK1/2 [3] was “low nanomolar range”. Further, at ERK2 [8] (at 0.003 μM), the “Bioassay % @ 0.003 μM” value is given as 62% @ 0.003 μM (2). Further, the “Suppression of pRSK” value in the test on pRSK in HCT116 cells (HCT116 cells) was “failed to show convincing suppression of pRSK”.
Consider `O=C(Nc1ccc2[nH]nc(-c3ccncc3)c2c1)[C@@H]1CCN(CC(=O)N2CCN(c3ccc(-c4ncccn4)cc3)CC2)C1` [SCH772984], for which the IC50 in the test with pRSK in A375 cells (A-375, 2 h) stood at 20 nM; with pRSK in A375 cells (A-375, 7 h), 20 nM; in [1], 50 nM; with pRSK in HCT116 cells (HCT-116, 2 h), 9 nM; in the test on pRSK in HCT116 cells (HCT-116, 7 h) it was 6 nM. For the same compound, the EC50 at ERK1 [5] stood at 63 nM; on ERK1 [9], 16 nM. For the same compound, in the test with ERK1/2 [10], the “t1/2 (off-rate, published data)” value was 25 to 80 min. The “Difference between engagement of ERK1 and ERK2” value at ERK2 [7] (ITDR-CETSA in HCT116 cells, higher affinity for ERK2) is reported as 4 fold.
Regarding Biotin-PEG4-tetrazine [Biotin-PEG4-Tz], on ERK2 [8], the “Inhibition of ERK2 (in words)” value was “does not appreciably inhibit ERK2”. The IC50 at ERK2 [8] (read-out: Bioassay IC50, geometric means) was determined as 8100 nM.

The term IC50 denotes the midpoint of a concentration-inhibition curve. As usually defined, the EC50 is the concentration needed to bring the measured effect to its halfway point. A high value points to weaker potency.
